This is an account of results in ChEMBL document CHEMBL1130100, “Stabilized analogs of thymopentin. 3. Evaluation of ketomethylene pseudopeptides for antiarthritic properties” (1997).

Values joined by “and” are separate entries in the source; they are usually repeats but may differ in a detail not shown here. Identical values can stand only once.

What all share (type): functional
The test system of assay [1] is Mus musculus. Put plainly: On set and incidence of arthritis in the Mouse Type II collagen model at 0.5 dose mg/kg on day 44, expressed as number of mice treated out of 12 tested. An outline of the steps: (§1)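 DBA/1 Lac mice sensitized with bovine type II collagen (100 μg) in Freund's complete adjuvant, ip boost (100 μg) on day 21. Freshly dissolved compound in sterile saline was given iv every second day, day 19 through day 40, groups of 12. A mouse was scored arthritic if erythema or edema was present on any digit, paw or appendage. Incidence reported as number positive of 12.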

The test system of assay [2] is Mus musculus. The experiment in a line: On set and incidence of arthritis in the Mouse Type II collagen model at 0.5 dose mg/kg on day 37,expressed as number of mice treated out of 12 tested. In short, it runs like this: as §1
Assay [3] relates to Mus musculus. The experiment in a line: On set and incidence of arthritis in the Mouse Type II collagen model at 0.5 dose mg/kg on day 40, expressed as number of mice treated out of 12 tested. In short, it runs like this:
as §1

The subject of assay [4] is Rattus norvegicus. Put plainly: extent of paw swelling following treatment with the compound in the rat adjuvant arthritis model observed on day 16 at 0.050 mg/kg dose. The settings on record: dose 0.05 mg/kg. An outline of the steps: (§2)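 Rat adjuvant arthritis with iv dosing every second day, starting 2 days before the adjuvant/antigen challenge. Initial doses ranged 0.05 to 0.50 mg/kg, eight rats per dose. Each hind paw was measured by caliper. Swelling minus age-matched normal paw, expressed as % of untreated animals.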

The subject of assay [5] is Rattus norvegicus. Put plainly: extent of paw swelling following treatment with the compound in the rat adjuvant arthritis model observed on day 19 at 0.050 mg/kg dose. The settings on record: dose 0.05 mg/kg. An outline of the steps:
as §2

The subject of assay [6] is Mus musculus. Put plainly: On set and incidence of arthritis in the Mouse Type II collagen model following 0.5 mg/kg on day 30. In short, it runs like this: as §1
In assay [7] the test system is Mus musculus. Put plainly: Extent of paw swelling after treatment with thymopentin-5 (TP-5) compound in the Mouse Type II collagen arthritis at 1 mg/kg on day 30. In short, it runs like this: (§3)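 DBA/1 Lac mice immunized with bovine type II collagen (100 μg) in Freund's complete adjuvant at four to six back sites, then boosted ip (100 μg) on day 21. Dosing was iv in sterile saline every second day from day 19 through day 40, 12 mice per dose. Each hind paw was measured by caliper. Result given as % of untreated swelling after subtracting age-matched normal paw.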

For assay [8], the system named is Rattus norvegicus. Put plainly: extent of paw swelling following treatment with the compound in the rat adjuvant arthritis model observed on day 12 at 0.050 mg/kg dose. The settings on record: dose 0.05 mg/kg. An outline of the steps:
as §2

In assay [9] the test system is Mus musculus. Put plainly: (§4) Extent of paw swelling after treatment with thymopentin-5 (TP-5) compound in the Mouse Type II collagen arthritis at a dosage of 1.0 mg/kg on day 44. In short, it runs like this: as §3
Assay [10] relates to Mus musculus. The experiment in a line: On set and incidence of arthritis in the Mouse Type II collagen model at 0.5 dose mg/kg on day 37, expressed as ratio of number treated to that of control. An outline of the steps:
as §1

The test system of assay [11] is Mus musculus. Described as §4. In short, it runs like this:
as §3
This is another data set of the same source.

The subject of assay [12] is Mus musculus. The experiment in a line: On set and incidence of arthritis in the Mouse Type II collagen model at 0.5 dose mg/kg on day 40, expressed as ratio of number treated to that of control. An outline of the steps:
as §1

For assay [13], the system named is Mus musculus. The experiment in a line: On set and incidence of arthritis in the Mouse Type II collagen model at 0.5 dose mg/kg on day 44, expressed as ratio of number treated to that of control. In short, it runs like this: as §1
In assay [14] the test system is Mus musculus. The experiment in a line: 60 Extent of paw swelling after treatment with thymopentin-5 (TP-5) compound in the Mouse Type II collagen arthritis at a dosage of 1.0 mg/kg on day 30. In short, it runs like this:
as §3

Assay [15] deals with Rattus norvegicus. Put plainly: extent of paw swelling following treatment with the compound in the rat adjuvant arthritis model observed on day 16 at 0.05 mg/kg dose. An outline of the steps:
as §2

Assay [16] concerns Rattus norvegicus. The experiment in a line: extent of paw swelling following treatment with the compound in the rat adjuvant arthritis model observed on day 12 at 0.05 mg/kg dose. In short, it runs like this:
as §2

Assay [17] concerns Rattus norvegicus. Put plainly: extent of paw swelling following treatment with the compound in the rat adjuvant arthritis model observed on day 19 at 0.05 mg/kg dose. An outline of the steps: as §2
The test system of assay [18] is Rattus norvegicus. Put plainly: extent of paw swelling following treatment with the compound in the rat adjuvant arthritis model observed on day 12 at 0.50 mg/kg dose. Particulars: dose 0.5 mg/kg. In short, it runs like this: as §2
The subject of assay [19] is Rattus norvegicus. The experiment in a line: extent of paw swelling following treatment with the compound in the rat adjuvant arthritis model observed on day 19 at 0.50 mg/kg dose. Particulars: dose 0.5 mg/kg. In short, it runs like this: as §2
Assay [20] concerns Mus musculus. The experiment in a line: Extent of paw swelling after treatment with thymopentin-5 (TP-5) compound in the Mouse Type II collagen arthritis at a dosage of 0.03 mg/kg on day 30. In short, it runs like this:
as §3

Assay [21] concerns Rattus norvegicus. The experiment in a line: extent of paw swelling following treatment with the compound in the rat adjuvant arthritis model observed on day 16 at 0.50 mg/kg dose. The settings on record: dose 0.5 mg/kg. In short, it runs like this:
as §2

As to `CCCCC(NC(=O)[C@H](CCCN=C(N)N)NC(C)=O)C(=O)N[C@@H](CC(=O)O)C(=O)NC(C(=O)C[C@@H](Cc1ccccc1)C(=O)O)C(C)C` (stereo partly drawn), the No. of mice with Mus musculus [1] worked out at 12; with Mus musculus [2], 11; with Mus musculus [3] it was 11; in the assay with Mus musculus [6], 8. The Paw swelling turned out to be 100% in the assay with Rattus norvegicus [4], 100% in the assay with Rattus norvegicus [5], 100% in the assay with Mus musculus [7] and 0% with Rattus norvegicus [8].

Regarding `CCCCC(CC(=O)[C@@H](N)CCCN=C(N)N)C(=O)N[C@@H](CC(=O)O)C(=O)NC(C(=O)C[C@H](C(=O)O)C(C)C)C(C)C` (stereo in doubt; 1h-A), the Paw swelling in the assay on Mus musculus [9] was 63%; in the assay on Mus musculus [11], 95% and 75% and 63%. In addition, the No. of mice in the assay on Mus musculus [10] stood at 10; in the assay on Mus musculus [12] it was 10; in the assay with Mus musculus [13] it was 10; with Mus musculus [6] (0.5 mg/kg), 7.

Turning to `CCCC[C@@H](C(=O)N[C@@H](CC(=O)O)C(=O)N[C@H](C(=O)C[C@H](C(=O)O)C(C)C)C(C)C)N(C)C(=O)[C@@H](N)CCCN=C(N)N` (stereo in doubt; 1m-A), the No. of mice came out at 6 in the assay with Mus musculus [10], 7 in the assay on Mus musculus [12], 7 with Mus musculus [13] and 3 in the assay on Mus musculus [6] (0.5 mg/kg). The Paw swelling with Mus musculus [14] is 60%; with Rattus norvegicus [4], 80%; with Rattus norvegicus [5], 45%; in the assay on Mus musculus [7] (1 mg/kg), 73% and 58%; with Rattus norvegicus [8], 0%.

As to `CCCC[C@@H](C(=O)N[C@@H](CC(=O)O)C(=O)N[C@H](C(=O)C[C@H](C(=O)O)C(C)C)C(C)C)N(C)C(=O)[C@@H](N)CCCN=C(N)N` (stereo in doubt; 1m-B), the Paw swelling in the assay on Rattus norvegicus [15] was determined as 100%; with Rattus norvegicus [16] it was 0%; in the assay on Rattus norvegicus [17] it was 100%; with Mus musculus [7] (1 mg/kg), 100%. The No. of mice in the assay on Mus musculus [10] is 11; in the assay with Mus musculus [12] it was 11; with Mus musculus [13], 12; in the assay on Mus musculus [6] (0.5 mg/kg), 8.

As for `CC(C)[C@H](CC(=O)[C@H](CC(=O)O)NC(=O)[C@H](CCCCN)NC(=O)[C@@H](N)CCCN=C(N)N)C(=O)N[C@@H](Cc1ccccc1)C(=O)O` (stereo in doubt; 3a-A), the Paw swelling in the assay on Rattus norvegicus [18] was 0%; in the assay on Rattus norvegicus [19] it was 39%; in the assay with Mus musculus [20], 30% and 70% and 73%; in the assay with Rattus norvegicus [21], 100%. Further, the results for the No. of mice in the assay on Mus musculus [10], with Mus musculus [13] and in the assay with Mus musculus [6] were 8, 9 and 5, respectively.
